From ChEMBL document CHEMBL1139054, “Indanylacetic acid derivatives carrying aryl-pyridyl and aryl-pyrimidinyl tail groups--new classes of PPAR gamma/delta and PPAR alpha/gamma/delta agonists” (Bioorg Med Chem Lett, 2007)
Active and inactive are the calls of the source. No cut-off for these calls is given here.

Tests used:
[1] = target: T1, Peroxisome proliferator-activated receptor alpha (Homo sapiens, UniProt Q07869); assay: Agonist activity at human PPARalpha by FRET assay; assay type: functional
T1 sequence (Q07869 whole entry): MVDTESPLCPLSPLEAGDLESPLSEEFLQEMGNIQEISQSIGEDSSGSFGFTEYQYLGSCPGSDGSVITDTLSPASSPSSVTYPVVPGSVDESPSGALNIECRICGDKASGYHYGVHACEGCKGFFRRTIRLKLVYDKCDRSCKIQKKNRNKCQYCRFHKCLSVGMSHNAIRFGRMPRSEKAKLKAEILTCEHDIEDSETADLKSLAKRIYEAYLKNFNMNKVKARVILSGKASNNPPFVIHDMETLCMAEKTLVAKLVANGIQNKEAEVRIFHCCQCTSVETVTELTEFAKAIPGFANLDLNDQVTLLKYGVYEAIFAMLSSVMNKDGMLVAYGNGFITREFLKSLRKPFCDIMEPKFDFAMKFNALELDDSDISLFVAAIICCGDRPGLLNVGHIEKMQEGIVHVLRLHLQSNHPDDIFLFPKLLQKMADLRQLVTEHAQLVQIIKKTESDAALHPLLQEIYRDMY
Outline: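 Human PPARα ligand-binding domain (GST-tagged) incubated with compound, europium-labeled anti-GST antibody, biotinylated coactivator-binding peptide and streptavidin-APC. FRET read at excitation 340 nm, emission 615 and […]. Means of at least two experiments.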

[2] = target: T2, Peroxisome proliferator-activated receptor gamma (Mus musculus, UniProt P37238); assay: Agonist activity at PPARgamma in mouse 3T3-L1 cells by IRBA; assay type: functional, cell-based
T2 sequence (P37238 whole entry): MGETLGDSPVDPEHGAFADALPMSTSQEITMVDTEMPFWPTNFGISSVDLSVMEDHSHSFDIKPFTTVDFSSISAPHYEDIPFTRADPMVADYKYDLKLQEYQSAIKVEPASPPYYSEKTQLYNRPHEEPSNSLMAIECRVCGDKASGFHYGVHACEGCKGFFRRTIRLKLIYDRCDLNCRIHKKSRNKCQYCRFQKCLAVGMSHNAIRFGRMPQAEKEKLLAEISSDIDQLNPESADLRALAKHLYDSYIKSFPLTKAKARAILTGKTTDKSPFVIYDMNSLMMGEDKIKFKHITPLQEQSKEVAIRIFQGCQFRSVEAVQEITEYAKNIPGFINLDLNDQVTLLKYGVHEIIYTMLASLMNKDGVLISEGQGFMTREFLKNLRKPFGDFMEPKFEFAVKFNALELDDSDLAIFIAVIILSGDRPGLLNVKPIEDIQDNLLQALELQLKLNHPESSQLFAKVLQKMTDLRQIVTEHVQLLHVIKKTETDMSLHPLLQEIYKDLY

[3] = target: T3, Peroxisome proliferator-activated receptor delta (Homo sapiens, UniProt Q03181); assay: Agonist activity at human PPARdelta by FRET assay; assay type: functional
T3 sequence (Q03181 whole entry): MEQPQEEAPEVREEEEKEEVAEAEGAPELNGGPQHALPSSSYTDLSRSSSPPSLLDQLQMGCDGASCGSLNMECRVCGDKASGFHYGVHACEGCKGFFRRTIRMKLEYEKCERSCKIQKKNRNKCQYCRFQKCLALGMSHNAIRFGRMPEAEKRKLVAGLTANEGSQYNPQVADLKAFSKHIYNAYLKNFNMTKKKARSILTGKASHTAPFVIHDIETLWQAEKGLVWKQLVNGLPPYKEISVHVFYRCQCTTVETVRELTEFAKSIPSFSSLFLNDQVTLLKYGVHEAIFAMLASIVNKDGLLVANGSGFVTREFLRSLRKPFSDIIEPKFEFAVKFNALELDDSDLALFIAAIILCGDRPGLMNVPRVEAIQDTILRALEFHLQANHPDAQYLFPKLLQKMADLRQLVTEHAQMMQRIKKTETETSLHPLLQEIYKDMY

[4] = Half life in rat at 3 mg/kg, po; assay type: ADME, organism-based; set-up: dose 3 mg/kg, route oral; conditions: in vivo
Mus musculus [5] = assay: Reduction of plasma glucose level in db/db mouse at 10 mg/kg, po after 7 days; assay type: functional, organism-based; set-up: dose 10 mg/kg
Outline: (§1)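 Female db/db mice grouped by equal mean plasma glucose, then given compound orally once daily for 7 days in 0.5% methylcellulose in water; fed ad libitum. Plasma glucose measured about 24 h after the last dose. Percent change from drug = ((Tf/Ti)/(Vf/Vi) − 1) × 100, correcting for vehicle-group change.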

[6] = target: T4, Peroxisome proliferator-activated receptor delta (Mus musculus, UniProt P35396); assay: Activity at mouse PPARdelta expressed in CV1 cells by GAL4 transactivation assay; assay type: cell-based, CV-1
T4 sequence (P35396 whole entry): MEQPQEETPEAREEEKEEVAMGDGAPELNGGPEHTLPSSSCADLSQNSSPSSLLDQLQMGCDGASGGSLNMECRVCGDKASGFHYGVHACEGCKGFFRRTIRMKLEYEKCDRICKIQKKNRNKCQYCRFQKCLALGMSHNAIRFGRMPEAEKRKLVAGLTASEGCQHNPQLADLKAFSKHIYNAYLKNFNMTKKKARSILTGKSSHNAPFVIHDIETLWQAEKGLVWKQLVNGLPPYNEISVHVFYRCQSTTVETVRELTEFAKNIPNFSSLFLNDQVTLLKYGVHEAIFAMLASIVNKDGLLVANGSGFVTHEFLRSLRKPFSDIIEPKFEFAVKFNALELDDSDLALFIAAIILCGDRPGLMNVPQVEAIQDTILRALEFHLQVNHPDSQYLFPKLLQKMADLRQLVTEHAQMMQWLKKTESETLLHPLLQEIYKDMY
Outline: (§2)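 GAL4 transactivation in CV-1 cells (2.8 × 10⁴ per well, grown overnight in 10% FBS medium). Cells transiently transfected (Lipofectamine/Plus) with Gal4/PPAR-LBD fusion, UAS/firefly luciferase and Renilla luciferase plasmids. After overnight culture in charcoal/dextran-treated 10% FBS medium, compound added for 24 h. Dual luciferase read-out; EC50 from dose–response curve; means of at least two experiments.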

Mus musculus [7] = assay: Reduction of triglycerides level in hApoA1 mouse at 30 mg/kg, po after 10 days; set-up: scale not given: the % may be the effect or the level left
[8] = target: T1, Peroxisome proliferator-activated receptor alpha; assay: Activity at human PPARalpha expressed in CV1 cells by GAL4 transactivation assay; assay type: cell-based, CV-1; outline: as §2
Mus musculus [9] = assay: Increase in HDL-cholesterol level in hApoA1 mouse at 30 mg/kg, po after 10 days
[10] = Bioavailability in rat at 3 mg/kg, po; assay type: ADME, organism-based; conditions: in vivo
Rattus norvegicus [11] = assay: AUC in rat at 3 mg/kg, po; assay type: ADME, organism-based, Plasma; set-up: dose 3 mg/kg, route oral; conditions: in vivo
Mus musculus [12] = assay: Reduction of plasma glucose level in orally dosed db/db mouse after 7 days; assay type: functional; conditions: po, 168 h; outline: as §1
[13] = Cmax in rat at 3 mg/kg, po and 3 mg/kg, iv; assay type: ADME, organism-based; conditions: in vivo
[14] = target: T3, Peroxisome proliferator-activated receptor delta; assay: Activity at human PPARdelta expressed in CV1 cells by GAL4 transactivation assay; assay type: cell-based, CV-1; outline: as §2
Rattus norvegicus [15] = assay: Reduction of glucose level in Zucker fa/fa rat at 10 mg/kg after 10 days; assay type: functional, organism-based; set-up: dose 10 mg/kg
[16] = target: T5, Peroxisome proliferator-activated receptor alpha (Mus musculus, UniProt P23204); assay: Activity at mouse PPARalpha expressed in CV1 cells by GAL4 transactivation assay; assay type: cell-based, CV-1; outline: as §2
T5 sequence (P23204 whole entry): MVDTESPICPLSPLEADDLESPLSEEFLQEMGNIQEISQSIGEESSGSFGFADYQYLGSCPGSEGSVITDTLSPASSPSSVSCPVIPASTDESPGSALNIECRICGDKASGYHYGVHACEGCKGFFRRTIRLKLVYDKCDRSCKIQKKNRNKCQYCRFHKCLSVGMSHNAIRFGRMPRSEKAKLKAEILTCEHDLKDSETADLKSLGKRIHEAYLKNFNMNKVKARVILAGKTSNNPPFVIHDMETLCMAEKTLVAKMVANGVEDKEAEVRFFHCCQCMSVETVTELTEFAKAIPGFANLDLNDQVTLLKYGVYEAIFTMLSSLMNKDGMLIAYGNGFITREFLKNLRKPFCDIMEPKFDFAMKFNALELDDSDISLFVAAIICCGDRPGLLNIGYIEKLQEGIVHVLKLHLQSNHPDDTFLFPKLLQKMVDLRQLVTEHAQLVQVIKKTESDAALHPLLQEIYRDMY

Row | Compound | EC50 [1] | EC50 [2] | EC50 [3] | also measured
1 | CCc1ccc(-c2ncc(CC)c(N(C)CCCOc3ccc4c(c3)CC[C@H]4CC(=O)O)n2)cc1 | 120 nM | 950 nM | 2 nM | –
2 | CCOc1csc(-c2ccc(OCCCOc3ccc4c(c3)CC[C@H]4CC(=O)O)nc2)n1 | 807 nM | 411 nM | 3 nM | –
3 | CCOc1ccc(-c2ncc(C)c(N(C)CCCOc3ccc4c(c3)CC[C@H]4CC(=O)O)n2)cc1 | 3090 nM | 161 nM | 58 nM | –
4 | CCc1csc(-c2ccc(OCCCOc3ccc4c(c3)CC[C@H]4CC(=O)O)nc2)n1 | 421 nM | 264 nM | 3 nM | –
5 | CCc1ccc(-c2nccc(N(C)CCCOc3ccc4c(c3)CC[C@H]4CC(=O)O)n2)cc1 | 565 nM | 800 nM | 25 nM | –
6 | Cc1cnc(-c2ccc(F)cc2)nc1N(C)CCCOc1ccc2c(c1)CC[C@H]2CC(=O)O | 2120 nM | 860 nM | 7 nM | –
7 | CC(=O)c1sc(-c2ccc(OCCCOc3ccc4c(c3)CC[C@H]4CC(=O)O)nc2)nc1C | 1390 nM | 35 nM | 9 nM | half-life [4]: 5 h; Activity (Mus musculus [5]): Active; IC50 [6]: 1390 nM; Activity (Mus musculus [7]): -32%; IC50 [8]: > 6000 nM; Activity (Mus musculus [9]): 22%; bioavailability [10]: 48%; AUC (Rattus norvegicus [11]): 26 µM·h; ED50 (Mus musculus [12]): 6.7 mg/kg; Cmax [13]: 2800 nM; IC50 [14]: 56 nM; Activity (Rattus norvegicus [15]): Active
8 | CCc1ccc(-c2ncc(F)c(N(C)CCCOc3ccc4c(c3)CC[C@H]4CC(=O)O)n2)cc1 | 425 nM | 360 nM | 16 nM | –
9 | Cc1cnc(-c2ccc(C(C)C)cc2)nc1N(C)CCCOc1ccc2c(c1)CC[C@H]2CC(=O)O | 990 nM | 29 nM | 34 nM | IC50 [6]: 610 nM; IC50 [8]: 237 nM; IC50 [14]: 49 nM; IC50 [16]: 2530 nM
10 | Cc1cnc(-c2ccccc2)nc1N(C)CCCOc1ccc2c(c1)CC[C@H]2CC(=O)O | 6610 nM | 678 nM | 24 nM | –
11 | COc1ccc(-c2ncc(C)c(N(C)CCCOc3ccc4c(c3)CC[C@H]4CC(=O)O)n2)cc1 | 1390 nM | 7010 nM | 12 nM | –
12 | CCc1ccc(-c2ncc(C)c(N(C)CCCOc3ccc4c(c3)CC[C@H]4CC(=O)O)n2)cc1 | 200 nM | 145 nM | 10 nM | IC50 [6]: 370 nM; IC50 [8]: 175 nM; IC50 [14]: 30 nM; IC50 [16]: 670 nM

Further lines, with some results ahead:

Row | EC50 [1] | EC50 [2] | EC50 [3] | Compound | also measured
13 | 2370 nM | 582 nM | 23 nM | Cc1cnc(-c2cccc(Cl)c2)nc1N(C)CCCOc1ccc2c(c1)CC[C@H]2CC(=O)O | –
14 | 3540 nM | 6930 nM | 7 nM | CCOc1cccc(-c2ncc(C)c(N(C)CCCOc3ccc4c(c3)CC[C@H]4CC(=O)O)n2)c1 | –
15 | 920 nM | 600 nM | 11 nM | CCc1ccc(-c2nc(C)cc(N(C)CCCOc3ccc4c(c3)CC[C@H]4CC(=O)O)n2)cc1 | –
16 | 1150 nM | 780 nM | 9 nM | Cc1ccc(-c2ncc(C)c(N(C)CCCOc3ccc4c(c3)CC[C@H]4CC(=O)O)n2)cc1 | –
17 | 6550 nM | 237 nM | 83 nM | CC(=O)c1ccc(-c2ncc(C)c(N(C)CCCOc3ccc4c(c3)CC[C@H]4CC(=O)O)n2)cc1 | –
18 | 641 nM | 156 nM | 28 nM | Cc1cnc(-c2ccc(C(C)(C)C)cc2)nc1N(C)CCCOc1ccc2c(c1)CC[C@H]2CC(=O)O | –
19 | 4390 nM | 670 nM | 41 nM | Cc1cccc(-c2ncc(C)c(N(C)CCCOc3ccc4c(c3)CC[C@H]4CC(=O)O)n2)c1 | –
20 | 6780 nM | 511 nM | 5 nM | Cc1nc(-c2ccc(OCCCOc3ccc4c(c3)CC[C@H]4CC(=O)O)nc2)sc1C | –
21 | 1130 nM | 2800 nM | 7 nM | Cc1cnc(-c2ccc(Cl)cc2)nc1N(C)CCCOc1ccc2c(c1)CC[C@H]2CC(=O)O | –
